Reference: the RNAGym collection of RNA variant scans (doi:10.1126/science.aae0568)
This sample holds only a part of the variants without activity.

B1: tRNA (parent)
chain: GUUCCGUUGGCGUAAUGGUAACGCGUCUCCCUCCUAAGGAGAAGACUGCGGGUUCGAGUCCCGUACGGAACG

Variants of: B1
Experiment: yeast fitness relative to wild type (ratio to wild type); higher = fitter; tRNA-Arg(CCU), competitive growth, 37 C, YPD
Method in brief: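 A pool of Saccharomyces cerevisiae strains, each with a tRNA-Arg(CCU) gene variant at the native genomic locus, was competed in YPD at 37°C for 24 hours across six parallel replicates. The variants had been chemically synthesised at a 3% per-site mutation rate over 69 sites, and gene amplicons before and after competition were read by 100-nucleotide paired-end sequencing. Darwinian fitness relative to wild type rested on changes in genotype frequencies. Genotypes required ≥ 100 starting reads, and estimates < 0.5 were set to 0.5.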

Row | Variant | yeast fitness
1 | A20U A37U C55U | ≤ 0.5
2 | A20U U64G | 0.725
3 | A20G U28A C30G U59C | ≤ 0.5
4 | A20U C22G A40G C66U | ≤ 0.5
5 | A21C A45C C49U C55G G56C | ≤ 0.5
6 | A20G G48A C49G | 0.635
7 | A20G G38A C46U | 0.883
8 | A20G U26C A65C | 0.704
9 | A20G C61A | 0.706
10 | A21C C27A C49G | 0.54
11 | A20U G51C A65G | ≤ 0.5
12 | A20G C31U A42U C46U A65C | ≤ 0.5
13 | A20G U32A A43C U53G | 0.607
14 | A20U C31G A69C | ≤ 0.5
15 | A20U A37C U53A | 0.682
16 | A21C A45C C62G A65C | 0.574
17 | A20U C22G C60A | ≤ 0.5
18 | A20G U35C G63A A70U | ≤ 0.5
19 | A20U A36U G44C | ≤ 0.5
20 | A20U U26A C62U | 0.542
21 | A21C A45U G52C | 0.581
22 | A20U C34A G58C C62A A69C | ≤ 0.5
23 | A20U G25A C27G G67A | 0.542
24 | A20G C33G G56A | 0.639

Row | Variant | yeast fitness
25 | A20U C27A A40C C46A | ≤ 0.5
26 | A20U A42C | 0.648
27 | A20U G23A A36U | 0.515
28 | A20G C49U A69C | 0.786
29 | A20U C34U G41A | ≤ 0.5
30 | A21C A42U G52A C60A A69G | ≤ 0.5
31 | A20G G38U A43C A57U | ≤ 0.5
32 | A20U C22G A40G A70U | ≤ 0.5
33 | A20U G25A C49G | 0.619
34 | A20G C55G C61U | 0.534
35 | A20U G25C | 0.885
36 | A20U A42U C61U C66U | ≤ 0.5
37 | A20U A57U | 0.762
38 | A20G G56C A70U | 0.859
39 | A20G G38A C46U A70U | 0.594
40 | A21C A42G A69C A70G | 0.543
41 | A21C A37U A42U C46G U47G | 0.534
42 | A20U C33U A43G U64C | ≤ 0.5
43 | A20U G38C G68U | ≤ 0.5
44 | A20U C33A G41C | ≤ 0.5
45 | A20G U26C G39A G50A | ≤ 0.5
46 | A20U A37G C66A A69U | ≤ 0.5
47 | A20G U35G A65U | ≤ 0.5
48 | A20U G25C U35C C60G | ≤ 0.5

Row | Variant | yeast fitness
49 | A20U C30A A40C | ≤ 0.5
50 | A20U G50A C60G | ≤ 0.5
51 | A20U G41C G56C | 0.574
52 | A20G G23C C31U C46G | 0.526
53 | A20U G23A C49U | 0.609
54 | A20U A36G G67C A69C | ≤ 0.5
55 | A21C A36C G56A | 0.562
56 | A20U U32C A43G | 0.659
57 | A20U U28G C30U U32G C34G | ≤ 0.5
58 | A21C C22A C29U C49G | ≤ 0.5
59 | A21C C24U A37C G39A C49G A69C | ≤ 0.5
60 | A20G G44A C62U | 0.628
61 | A20G U47C G58U A65U | ≤ 0.5
62 | A20G U54C | 0.719
63 | A20U G25C C49G A65C A70U | ≤ 0.5
64 | A20U C62U U64G | 0.603
65 | A20U C24G G63A A65U | ≤ 0.5
66 | A20U U47A U53C | 0.532
67 | A20U A45G G50A G52A | 0.602
68 | A20G G38C A70U | 0.57
69 | A20U C31G A36C A45G A70U | ≤ 0.5
70 | A20U C61G | 0.712
71 | A20U C61A | 0.646
72 | A20U G50A U59C | 0.619

Row | Variant | yeast fitness
73 | A20U U32A G67C | 0.543
74 | A20G G56C | 0.61
75 | A20U C46U A69G | 0.893
76 | A21C A45G G63C C66U | ≤ 0.5
77 | A20U C62G | 0.682
78 | A20U G23A A36U A65U | ≤ 0.5
79 | A20G G41A | 1.2
80 | A20G G41C | 1.01
81 | A20U A36C C60A | ≤ 0.5
82 | A20G G23C C31G G50A | ≤ 0.5
83 | A20U C24A A57C | ≤ 0.5
84 | A20U C31G C55G A57U | ≤ 0.5
85 | A20G G39C A45C C49G | ≤ 0.5
86 | A20G C49A | 0.655
87 | A21C C24A C49U | ≤ 0.5
88 | A20G C46U | 0.942
89 | A20U C31U C62U | 0.826
90 | A21C C24G G68C | ≤ 0.5
91 | A20G C34A G58A | 0.622
92 | A20U A40U A69U | 0.73
93 | A20U C24G C31G G52A C55G C61U | ≤ 0.5
94 | A20G U26A G63A | 0.613
95 | A20U A21U C31G C55A C66U | ≤ 0.5
96 | A20U A42C G48A | 0.543

Row | Variant | yeast fitness
97 | A20U U28C C30U A43G | ≤ 0.5
98 | A20G C46U G63A | 0.82
99 | A21C C27G U28A C29U C34U | 0.525
100 | A20G C60A C61G | ≤ 0.5
101 | A21C C27A C33U | 0.906
102 | A20U C34A C55G C66A | 0.561
103 | A20U A21C | 0.651
104 | A20U A21G | 0.947
105 | A20U C31U C62A A69U | ≤ 0.5
106 | A20U C31U A57U | 0.567
107 | A20U C22U C33A C66A | ≤ 0.5
108 | A20U C34A G38A U59A | ≤ 0.5
109 | A20U G50C | 0.638
110 | A21C A57G | 0.708
111 | A21C A57C | 0.548
112 | A20G U47C | 0.947
113 | A20U C55U A57C | ≤ 0.5
114 | A21C C22G G38C | 0.52
115 | A20U C24G C49G | ≤ 0.5
116 | A20G C60A | 0.751
117 | A20U C60G | 0.691
118 | A21C A45C C49U | 0.582
119 | A20U C62U A69C | 0.686
120 | A20U | 0.986

Row | Variant | yeast fitness
121 | A20U G38C G50C A65C | ≤ 0.5
122 | A20U U47A A70C | 0.536
123 | A20U C27G C46G C49U | ≤ 0.5
124 | A20U C27G C30G A36C A70U | ≤ 0.5
125 | A20U G38C C49A | ≤ 0.5
126 | A20U G44A C60A | ≤ 0.5
127 | A20G C34G A37C C66U | ≤ 0.5
128 | A20U G25C A37G C60G C61G A70U | ≤ 0.5
129 | A20G G25A | 0.904
130 | A20G G25C | 0.985
131 | A20U A65C | 0.823
132 | A20U U35A C46G C49U | ≤ 0.5
133 | A21C A37C A69U | ≤ 0.5
134 | A20G C49A A65G | 0.619
135 | A20U G48C U53C G68C | ≤ 0.5
136 | A21C C22G U32A G56C | ≤ 0.5
137 | A21C C27G G39C | ≤ 0.5
138 | A20U G23C U53A C55U | ≤ 0.5
139 | A20G C66A | 0.635
140 | A20G U47A U53A | ≤ 0.5
141 | A20U A43U C49A G68A | ≤ 0.5
142 | A20U U28A C31U C55G A57C | ≤ 0.5
143 | A20G U32G | 0.672
144 | A20G U32C | 0.949

Row | Variant | yeast fitness
145 | A20G C60A U64A C66U | ≤ 0.5
146 | A20U C34G G38C | ≤ 0.5
147 | A20G G51C | 0.581
148 | A20G G38A | 0.912
149 | A21C C22U C31U C33U | ≤ 0.5
150 | A20U C24U A42C C62G | 0.735
151 | A20U U47G | 0.611
152 | A20U U26C | 0.89
153 | A20U A43C U54C | ≤ 0.5
154 | A20G C34G G41C | ≤ 0.5
155 | A20G C46U G50C C61A | 0.572
156 | A21C C24G A37U C55U | ≤ 0.5
157 | A20U G39C | 0.81
158 | A20U C34G | 0.68
159 | A20U C34A | 0.7
160 | A20U C34U | 0.652
161 | A20U G52A | 0.759
162 | A20U C34A C62U | 0.542
163 | A20U C27G C29A A57G A65G | ≤ 0.5
164 | A20U G25C A37G C60G C61G | 0.561
165 | A20G C33U | 0.798
166 | A20G C34G C55G U59C C60U G67U | ≤ 0.5
167 | A20G G23C G50A | ≤ 0.5
